# Assay results taken from ChEMBL document CHEMBL2321859, “Cytotoxic betulin-derived hydroxypropargylamines trigger apoptosis” (Bioorg Med Chem, 2013).
# pIC50: −log10 of the molar value.
# Assays:
# NIH3T3 = assay: Cytotoxicity against mouse NIH/3T3 cells assessed as cell viability after 96 hrs by SRB assay; type: cell-based; conditions: NIH3T3, 96 h
# [1] = Cytotoxicity against human 518A2 cells assessed as cell viability after 96 hrs by SRB assay; type: functional, cell-based
# 8505C = assay: Cytotoxicity against human 8505C cells assessed as cell viability after 96 hrs by SRB assay; type: functional, cell-based
# [2] = Cytotoxicity against human A253 cells assessed as cell viability after 96 hrs by SRB assay; type: functional, cell-based
# A2780 = assay: Cytotoxicity against human A2780 cells assessed as cell viability after 96 hrs by SRB assay; type: functional, cell-based
# A549 = assay: Cytotoxicity against human A549 cells assessed as cell viability after 96 hrs by SRB assay; type: functional, cell-based
# DLD-1 = assay: Cytotoxicity against human DLD1 cells assessed as cell viability after 96 hrs by SRB assay; type: functional, cell-based
# MCF7 = assay: Cytotoxicity against human MCF7 cells assessed as cell viability after 96 hrs by SRB assay; type: functional, cell-based
# [3] = Cytotoxicity against human Lipo cells assessed as cell viability after 96 hrs by SRB assay; type: functional, cell-based
# SW-1736 = assay: Cytotoxicity against human SW1736 cells assessed as cell viability after 96 hrs by SRB assay; type: functional, cell-based
# [4] = Solubility of the compound in water/DMSO mixture; type: physicochemical; conditions: water/DMSO mixture; read-out: solubility
# Method in brief: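 Solubility was measured in water/DMSO (95:5, v/v) by HPLC with UV/vis detection.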
solubility [4] [µg/mL],Compound,pIC50 (NIH3T3),"pIC50 ([1]; Homo sapiens, 518A2, 96 h)","pIC50 (8505C; Homo sapiens, 8505C, 96 h)","pIC50 ([2]; Homo sapiens, A253, 96 h)","pIC50 (A2780; Homo sapiens, A2780, 96 h)","pIC50 (A549; Homo sapiens, A549, 96 h)","pIC50 (DLD-1; Homo sapiens, DLD-1, 96 h)","pIC50 (MCF7; Homo sapiens, MCF7, 96 h)","pIC50 ([3]; Homo sapiens, Lipo, 96 h)","pIC50 (SW-1736; Homo sapiens, SW-1736, 96 h)",pIC50 (A549; a549),pIC50 ([3]; lipo),pIC50 ([1]; 518a2),pIC50 (8505C; 8505c),pIC50 ([2]; a253),pIC50 (A2780; a2780),pIC50 (DLD-1; dld-1),pIC50 (MCF7; mcf7),pIC50 (SW-1736; sw-1736)
–,C=C(C)[C@@H]1CC[C@]2([C@@H](O)C#CCN(Cc3ccccc3)Cc3ccccc3)CC[C@]3(C)[C@H](CC[C@@H]4[C@@]5(C)CC[C@H](OC(C)=O)C(C)(C)[C@@H]5CC[C@]43C)[C@@H]12,< 4.15,< 4.52,< 4.52,< 4.15,< 4.15,< 4.15,< 4.15,4.57,< 4.15,< 4.15,–,–,–,–,–,–,–,–,–
–,C=C(C)[C@@H]1CC[C@]2([C@@H](O)C#CCN3CCCC3)CC[C@]3(C)[C@H](CC[C@@H]4[C@@]5(C)CC[C@H](OC(C)=O)C(C)(C)[C@@H]5CC[C@]43C)[C@@H]12,4.84,4.92,4.95,4.98,5.08,4.92,4.73,5.11,4.94,4.70,–,–,–,–,–,–,–,–,–
178,C=C(C)[C@@H]1CC[C@]2([C@H](O)C#CCN3CCNCC3)CC[C@]3(C)[C@H](CC[C@@H]4[C@@]5(C)CC[C@H](OC(C)=O)C(C)(C)[C@@H]5CC[C@]43C)[C@@H]12.Cl,5.40,5.30,5.16,5.34,5.57,5.19,5.28,5.60,5.57,5.11,–,–,–,–,–,–,–,–,–
–,C=CCN(CC#C[C@@H](O)[C@]12CC[C@@H](C(=C)C)[C@@H]1[C@H]1CC[C@@H]3[C@@]4(C)CC[C@H](OC(C)=O)C(C)(C)[C@@H]4CC[C@@]3(C)[C@]1(C)CC2)CC=C [listing 1 of 2 here],–,< 4.22,< 4.22,4.37,4.74,–,4.24,4.51,–,4.32,< 4.52,4.77,–,–,–,–,–,–,–
–,C=CCN(CC#C[C@@H](O)[C@]12CC[C@@H](C(=C)C)[C@@H]1[C@H]1CC[C@@H]3[C@@]4(C)CC[C@H](OC(C)=O)C(C)(C)[C@@H]4CC[C@@]3(C)[C@]1(C)CC2)CC=C [listing 2 of 2 here],< 4.22,–,–,–,–,< 4.22,–,–,4.66,–,–,–,4.28,4.32,4.48,4.91,4.35,4.80,4.52
–,C#C[C@H](O)[C@]12CC[C@@H](C(=C)C)[C@@H]1[C@H]1CC[C@@H]3[C@@]4(C)CCC(=O)C(C)(C)[C@@H]4CC[C@@]3(C)[C@]1(C)CC2,< 4.46,4.65,4.78,4.87,5.01,4.67,4.72,4.77,4.66,4.74,–,–,–,–,–,–,–,–,–
312,C=C(C)[C@@H]1CC[C@]2([C@H](O)C#CCN(C)C)CC[C@]3(C)[C@H](CC[C@@H]4[C@@]5(C)CC[C@H](OC(C)=O)C(C)(C)[C@@H]5CC[C@]43C)[C@@H]12.Cl,5.24,5.14,5.17,5.19,5.31,4.95,4.89,5.43,5.07,5.19,–,–,–,–,–,–,–,–,–
–,C=C(C)[C@@H]1CC[C@]2([C@H](O)C#CCN(CCC)CCC)CC[C@]3(C)[C@H](CC[C@@H]4[C@@]5(C)CC[C@H](OC(C)=O)C(C)(C)[C@@H]5CC[C@]43C)[C@@H]12,< 4.52,4.68,4.55,4.82,4.92,4.59,4.68,4.78,4.62,5.12,–,–,–,–,–,–,–,–,–
100,C=C(C)[C@@H]1CC[C@]2([C@H](O)C#CCN(C3CCCCC3)C3CCCCC3)CC[C@]3(C)[C@H](CC[C@@H]4[C@@]5(C)CC[C@H](OC(C)=O)C(C)(C)[C@@H]5CC[C@]43C)[C@@H]12.Cl,< 4.52,< 4.52,< 4.52,< 4.52,< 4.52,< 4.52,< 4.52,< 4.52,< 4.52,< 4.52,–,–,–,–,–,–,–,–,–
